Experimental findings from ChEMBL document CHEMBL2163192, “N,N-Dimethyl-[9-(arylsulfonyl)-2,3,4,9-tetrahydro-1H-carbazol-3-yl]amines as novel, potent and selective 5-HT₆ receptor antagonists” (Bioorg Med Chem Lett, 2012) are described below.

In general, Ki refers to a dissociation constant, usually derived from enzyme kinetics or from competition with a known ligand. Read a low Ki as higher affinity. By IC50 is commonly meant the point on the concentration scale where inhibition reaches its midpoint. As a reminder, the Kb is the affinity of an antagonist, worked out from how it opposes an agonist. A word on the inhibition: it is how much of the control response was suppressed. Read a high inhibition as strong suppression. Usually Cmax stands for the maximum level reached in the sampled fluid or tissue. The AUC is concentration integrated over time. A higher AUC goes with more exposure. The term half-life denotes how long it takes for the measured level to halve. A higher half-life goes with slow loss. A word on the bioavailability: it is the share of a dose that reaches the circulation, judged against a reference dose that is usually intravenous. Lower therefore signals poor availability. By CL/F is commonly meant clearance divided by bioavailability, as obtained after extravascular dosing. The term clearance denotes the rate of elimination divided by the concentration. A higher clearance goes with a high capacity for elimination.

Active and inactive are the calls of the source. The rule behind the calls is not given here.

Data set [1] concerns the target T1, 5-hydroxytryptamine receptor 6 (Homo sapiens, UniProt P50406). The experiment in a line: Displacement of [3H]LSD from human cloned 5-HT6 receptor expressed in HeLa cells after 1 hr by scintillation counter. It counts as cell-based.
Data set [2] addresses T1, 5-hydroxytryptamine receptor 6. The experiment in a line: Antagonist activity at human recombinant 5-HT6 receptor expressed in CHO cells assessed as inhibition of 5-HT-stimulated cAMP accumulation after 4 hrs by luciferase reporter gene assay. It counts as functional, cell-based. A digest of the protocol: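 Cell-based, non-radioactive reporter gene assay measuring antagonism of 5-HT-stimulated cAMP formation at human 5-HT6 receptor; IC50 and Kb values determined in duplicate.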
For orientation: Changes in cAMP serve as a functional read-out for many G protein-coupled receptors.

Data set [3] has as its target Sodium-dependent serotonin transporter (Homo sapiens) (UniProt P31645). Put plainly: Inhibition of SERT at 1 uM. The procedure, abridged: (§1)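 In-house selectivity panel of related receptors and transporters; each compound tested at 1 μM and 10 μM; percent inhibition determined in duplicate and the mean of the two reported.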
Data set [4] has as its target T2, Alpha-1B adrenergic receptor (Homo sapiens) (UniProt P35368).
T2 sequence (whole entry): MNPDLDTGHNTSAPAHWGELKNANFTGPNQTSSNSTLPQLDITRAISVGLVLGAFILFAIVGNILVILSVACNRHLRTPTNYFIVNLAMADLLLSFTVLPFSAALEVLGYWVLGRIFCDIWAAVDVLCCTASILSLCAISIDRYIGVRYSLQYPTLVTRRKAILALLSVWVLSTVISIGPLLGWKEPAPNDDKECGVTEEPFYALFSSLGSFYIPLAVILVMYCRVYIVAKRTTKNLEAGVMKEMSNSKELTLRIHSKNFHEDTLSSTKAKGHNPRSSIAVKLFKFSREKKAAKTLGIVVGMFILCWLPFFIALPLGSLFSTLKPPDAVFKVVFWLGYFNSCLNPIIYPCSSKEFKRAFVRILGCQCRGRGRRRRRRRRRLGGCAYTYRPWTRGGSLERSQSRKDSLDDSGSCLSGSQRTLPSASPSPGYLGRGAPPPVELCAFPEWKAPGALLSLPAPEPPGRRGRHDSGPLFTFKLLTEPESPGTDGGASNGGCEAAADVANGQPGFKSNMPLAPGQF
Put plainly: Inhibition of alpha1B adrenergic receptor at 1 uM. The procedure, abridged:
as §1

Data set [5] concerns the target T2, Alpha-1B adrenergic receptor (Homo sapiens). Put plainly: Inhibition of alpha1B adrenergic receptor at 10 uM. The procedure, abridged:
as §1

Data set [6] addresses T3, 5-hydroxytryptamine receptor 1A (Homo sapiens) (UniProt P08908).
T3 sequence (whole entry): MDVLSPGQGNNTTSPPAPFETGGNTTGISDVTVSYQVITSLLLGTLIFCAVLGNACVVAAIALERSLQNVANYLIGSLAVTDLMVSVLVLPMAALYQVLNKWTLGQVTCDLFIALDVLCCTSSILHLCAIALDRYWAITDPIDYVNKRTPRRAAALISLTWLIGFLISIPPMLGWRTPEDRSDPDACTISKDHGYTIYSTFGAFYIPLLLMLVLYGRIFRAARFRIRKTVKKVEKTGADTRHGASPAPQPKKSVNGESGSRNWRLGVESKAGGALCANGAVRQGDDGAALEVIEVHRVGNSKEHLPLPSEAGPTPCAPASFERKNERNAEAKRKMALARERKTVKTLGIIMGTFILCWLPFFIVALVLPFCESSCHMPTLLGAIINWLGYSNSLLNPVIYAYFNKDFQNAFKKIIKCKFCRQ
Put plainly: Inhibition of 5-HT1A receptor at 1 uM. A digest of the protocol: as §1

The target in data set [7] is T3, 5-hydroxytryptamine receptor 1A (Homo sapiens). Put plainly: Inhibition of 5-HT1A receptor at 10 uM. The procedure, abridged: as §1
For data set [8], the target named is 5-hydroxytryptamine receptor 2A (Homo sapiens) (UniProt P28223). Put plainly: Inhibition of 5-HT2A receptor at 1 uM. A digest of the protocol: as §1
Chain of 5-hydroxytryptamine receptor 2A (Homo sapiens) (P28223 whole entry): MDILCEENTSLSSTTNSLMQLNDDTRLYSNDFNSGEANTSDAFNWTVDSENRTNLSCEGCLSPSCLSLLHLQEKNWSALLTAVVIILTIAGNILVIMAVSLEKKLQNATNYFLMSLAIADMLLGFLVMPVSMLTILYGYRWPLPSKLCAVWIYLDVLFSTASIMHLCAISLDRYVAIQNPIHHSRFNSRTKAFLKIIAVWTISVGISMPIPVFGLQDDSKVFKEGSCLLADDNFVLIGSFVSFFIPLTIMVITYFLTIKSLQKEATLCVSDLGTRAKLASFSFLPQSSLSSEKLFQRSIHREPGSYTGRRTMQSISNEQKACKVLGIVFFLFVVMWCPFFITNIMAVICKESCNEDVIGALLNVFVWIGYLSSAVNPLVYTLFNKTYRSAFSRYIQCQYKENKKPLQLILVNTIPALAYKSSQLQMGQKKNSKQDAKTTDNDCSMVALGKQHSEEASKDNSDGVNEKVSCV
For data set [9] the target is unchanged. Put plainly: Inhibition of 5-HT2A receptor at 10 uM. The procedure, abridged: as §1
Data set [10] has as its target D(2) dopamine receptor (Homo sapiens) (UniProt P14416). The experiment in a line: Inhibition of dopamine D2 receptor at 1 uM. The procedure, abridged: as §1
Data set [11] has the same target. Put plainly: Inhibition of dopamine D2 receptor at 10 uM. The procedure, abridged: as §1
The target in data set [12] is Sodium-dependent dopamine transporter (Homo sapiens) (UniProt Q01959). Put plainly: Inhibition of DAT at 1 uM. A digest of the protocol: as §1
Chain of Sodium-dependent dopamine transporter (Homo sapiens) (Q01959 whole entry): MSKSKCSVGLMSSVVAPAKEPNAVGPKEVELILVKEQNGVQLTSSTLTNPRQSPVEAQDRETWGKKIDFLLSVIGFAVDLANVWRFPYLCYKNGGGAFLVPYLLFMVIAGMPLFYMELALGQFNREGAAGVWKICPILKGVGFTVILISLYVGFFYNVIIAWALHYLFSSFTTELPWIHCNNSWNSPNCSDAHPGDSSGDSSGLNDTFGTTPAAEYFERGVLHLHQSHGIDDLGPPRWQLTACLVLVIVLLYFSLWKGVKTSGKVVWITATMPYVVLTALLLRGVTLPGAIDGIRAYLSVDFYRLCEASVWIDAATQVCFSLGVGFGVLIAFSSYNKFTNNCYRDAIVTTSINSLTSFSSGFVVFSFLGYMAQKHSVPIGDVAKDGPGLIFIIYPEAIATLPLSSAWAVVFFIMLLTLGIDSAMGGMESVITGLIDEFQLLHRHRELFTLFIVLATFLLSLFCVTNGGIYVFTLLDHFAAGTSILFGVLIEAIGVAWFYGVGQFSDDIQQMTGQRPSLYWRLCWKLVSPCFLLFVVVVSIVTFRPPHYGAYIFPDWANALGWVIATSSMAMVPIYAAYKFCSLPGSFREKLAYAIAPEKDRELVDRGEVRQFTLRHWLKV
Data set [13] has the same target. Put plainly: Inhibition of DAT at 10 uM. The procedure, abridged:
as §1

For data set [14], the target named is Histamine H3 receptor (Homo sapiens) (UniProt Q9Y5N1). Put plainly: Inhibition of histamine H3 receptor at 1 uM. A digest of the protocol:
as §1

Data set [15] shares this target. The experiment in a line: Inhibition of histamine H3 receptor at 10 uM. The procedure, abridged:
as §1

Data set [16] has as its target Histamine H4 receptor (Homo sapiens) (UniProt Q9H3N8). The experiment in a line: Inhibition of histamine H4 receptor at 1 uM. The procedure, abridged:
as §1

Data set [17] has the same target. Put plainly: Inhibition of histamine H4 receptor at 10 uM. A digest of the protocol: as §1
The target in the next data set is CYP2C19 (Homo sapiens, UniProt P33261). The experiment in a line: Inhibition of human CYP2C19 at 3 uM. It counts as ADME. The procedure, abridged:
(§2)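 Isoform-selective inhibition assays using heterologously expressed human CYP enzymes; compounds tested at 3 μM; percent inhibition reported.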

For another data set, the target named is CYP2D6 (Homo sapiens, UniProt P10635). The experiment in a line: Inhibition of human CYP2D6 at 3 uM. The format is ADME. A digest of the protocol:
as §2

Another data set concerns the target CYP3A4 (Homo sapiens, UniProt P08684). Put plainly: Inhibition of human CYP3A4 at 3 uM. It counts as ADME. The procedure, abridged:
as §2

Data set [18] is described as follows: Cmax in Wistar rat at 10 mg/kg, po. It counts as ADME, organism-based. Also on record: dose 10 mg/kg, route oral. The following applies: in vivo. A digest of the protocol:
(§3)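 Fasted male Wistar rats, n=3, given 10 mg/kg orally in water for injection (10 mL/kg); plasma Cmax, half-life, Vd and clearance derived, with bioavailability from comparison against the 10 mg/kg iv arm.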

A short description of data set [19]: Cmax in Wistar rat at 10 mg/kg, iv. The format is ADME, organism-based. The arrangement: dose 10 mg/kg, route intravenous. Conditions: in vivo. The procedure, abridged: (§4)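 Fasted male Wistar rats, n=3, single 10 mg/kg intravenous dose in water for injection (2 mL/kg); plasma concentration–time profile used for Cmax, AUC, half-life, Vd and clearance.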
Data set [20] can be described thus: AUC in Wistar rat at 10 mg/kg, po. The format is ADME, organism-based. The arrangement: dose 10 mg/kg, route oral. The following applies: plasma. The procedure, abridged: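 Fasted male Wistar rats (n = 3) received a single oral dose of 10 mg/kg in water for injection. AUC is given in ng.hr/mL as part of a pharmacokinetic profile that also includes Cmax, t1/2, Vd and clearance, and uses an i.v. 10 mg/kg arm to derive oral bioavailability.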

Data set [21] in a line: AUC in Wistar rat at 10 mg/kg, iv. The arrangement: dose 10 mg/kg, route intravenous. The format is ADME, organism-based. Conditions: plasma. The procedure, abridged: as §4
The nature of data set [22]: Half life in Wistar rat at 10 mg/kg, po. It counts as ADME, organism-based. The arrangement: dose 10 mg/kg, route oral. The following applies: in vivo. The procedure, abridged: as §3
Data set [23] can be described thus: Half life in Wistar rat at 10 mg/kg, iv. The format is ADME, organism-based. The arrangement: dose 10 mg/kg, route intravenous. Conditions: in vivo. The procedure, abridged: as §4
Data set [24] has as its system Rattus norvegicus. The experiment in a line: Volume of distribution in Wistar rat at 10 mg/kg, po. The format is ADME, organism-based. The arrangement: dose 10 mg/kg, route oral. The following applies: in vivo. A digest of the protocol:
as §3

The nature of data set [25]: Volume of distribution in Wistar rat at 10 mg/kg, iv. It counts as ADME, organism-based. Also on record: dose 10 mg/kg, route intravenous. The following applies: in vivo. The procedure, abridged:
as §4

Data set [26] is described as follows: Oral bioavailability in Wistar rat at 10 mg/kg. It counts as ADME, organism-based. The following applies: in vivo. A digest of the protocol:
as §3

Data set [27] is described as follows: Ratio of drug level in brain to plasma in Wistar rat at 10 mg/kg, po. It counts as ADME, organism-based. The following applies: read-out: BPR. Also on record: dose 10 mg/kg, route oral.
Data set [28] is described as follows: Clearance in Wistar rat at 10 mg/kg, po. The format is ADME, organism-based. The arrangement: dose 10 mg/kg, route oral. Conditions: in vivo. The procedure, abridged: as §3
The nature of data set [29]: Clearance in Wistar rat at 10 mg/kg, iv. It counts as ADME, organism-based. Also on record: dose 10 mg/kg, route intravenous. The following applies: in vivo. The procedure, abridged:
as §4

Data set [30] is described as follows: Drug metabolism in human liver microsomes. It counts as ADME, Microsome. Conditions: read-out: Drug metabolism.
The nature of data set [31]: Drug metabolism in rat liver microsomes. The format is ADME, Microsome. The following applies: read-out: Drug metabolism. (In general: Liver microsomes are vesicles of endoplasmic reticulum, rich in cytochrome P450 enzymes.)
The target in data set [32] is Sodium-dependent serotonin transporter (Homo sapiens) (UniProt P31645). The experiment in a line: Inhibition of SERT at 10 uM. The procedure, abridged: as §1
Chain of Sodium-dependent serotonin transporter (Homo sapiens) (P31645 whole entry, looked up): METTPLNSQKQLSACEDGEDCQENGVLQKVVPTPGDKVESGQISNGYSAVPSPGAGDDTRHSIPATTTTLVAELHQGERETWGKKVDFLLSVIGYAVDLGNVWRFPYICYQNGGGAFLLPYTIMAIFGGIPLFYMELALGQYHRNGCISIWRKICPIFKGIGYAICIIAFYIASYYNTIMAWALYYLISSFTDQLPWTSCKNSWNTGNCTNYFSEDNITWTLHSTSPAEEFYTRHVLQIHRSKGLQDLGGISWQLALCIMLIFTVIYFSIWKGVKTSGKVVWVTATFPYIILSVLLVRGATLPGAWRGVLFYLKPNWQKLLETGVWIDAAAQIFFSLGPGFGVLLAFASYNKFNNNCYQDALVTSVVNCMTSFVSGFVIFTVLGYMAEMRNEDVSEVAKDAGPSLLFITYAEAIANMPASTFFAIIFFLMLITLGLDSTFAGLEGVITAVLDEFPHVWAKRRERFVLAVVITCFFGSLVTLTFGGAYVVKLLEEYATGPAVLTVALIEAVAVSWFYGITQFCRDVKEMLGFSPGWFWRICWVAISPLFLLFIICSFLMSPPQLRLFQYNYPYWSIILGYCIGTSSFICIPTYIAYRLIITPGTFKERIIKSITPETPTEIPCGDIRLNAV
The test system of data set [33] is Rattus norvegicus. Put plainly: Cognitive enhancing effect in Wistar rat assessed as increase in time send on novel object at 1 to 10 mg/kg, po after 60 mins by novel object recognition test. It counts as functional, organism-based. A digest of the protocol: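 Novel object recognition in rats with 24-h delay procedure; 1, 3 and 10 mg/kg given orally in water for injection (2 mL/kg) 60 min before test; time exploring novel versus familiar object compared by paired t test, n = 8–10/group.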

T1 sequence (P50406 whole entry): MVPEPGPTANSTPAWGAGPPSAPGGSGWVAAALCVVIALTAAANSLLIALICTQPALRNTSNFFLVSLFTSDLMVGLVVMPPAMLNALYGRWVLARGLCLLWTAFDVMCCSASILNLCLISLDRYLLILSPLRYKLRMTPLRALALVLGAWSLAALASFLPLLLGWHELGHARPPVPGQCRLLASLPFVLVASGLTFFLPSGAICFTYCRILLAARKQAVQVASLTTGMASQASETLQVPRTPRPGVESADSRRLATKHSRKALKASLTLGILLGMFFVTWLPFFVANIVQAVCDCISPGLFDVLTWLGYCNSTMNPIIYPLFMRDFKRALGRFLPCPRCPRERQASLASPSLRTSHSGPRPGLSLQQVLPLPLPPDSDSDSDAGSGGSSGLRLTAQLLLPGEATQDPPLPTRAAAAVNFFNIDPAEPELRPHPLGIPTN
Chain of Histamine H4 receptor (Homo sapiens) (Q9H3N8 whole entry): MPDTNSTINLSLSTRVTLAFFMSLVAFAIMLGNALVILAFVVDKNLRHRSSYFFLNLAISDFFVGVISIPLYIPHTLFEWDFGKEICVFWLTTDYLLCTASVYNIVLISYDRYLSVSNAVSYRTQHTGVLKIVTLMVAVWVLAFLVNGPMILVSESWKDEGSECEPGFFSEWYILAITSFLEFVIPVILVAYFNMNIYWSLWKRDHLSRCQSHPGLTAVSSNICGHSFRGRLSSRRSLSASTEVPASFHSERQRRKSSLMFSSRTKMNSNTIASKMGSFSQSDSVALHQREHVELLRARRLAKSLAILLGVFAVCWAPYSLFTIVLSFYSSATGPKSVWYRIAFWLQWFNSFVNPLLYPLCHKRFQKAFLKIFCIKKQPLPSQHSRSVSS
Chain of Histamine H3 receptor (Homo sapiens) (Q9Y5N1 whole entry): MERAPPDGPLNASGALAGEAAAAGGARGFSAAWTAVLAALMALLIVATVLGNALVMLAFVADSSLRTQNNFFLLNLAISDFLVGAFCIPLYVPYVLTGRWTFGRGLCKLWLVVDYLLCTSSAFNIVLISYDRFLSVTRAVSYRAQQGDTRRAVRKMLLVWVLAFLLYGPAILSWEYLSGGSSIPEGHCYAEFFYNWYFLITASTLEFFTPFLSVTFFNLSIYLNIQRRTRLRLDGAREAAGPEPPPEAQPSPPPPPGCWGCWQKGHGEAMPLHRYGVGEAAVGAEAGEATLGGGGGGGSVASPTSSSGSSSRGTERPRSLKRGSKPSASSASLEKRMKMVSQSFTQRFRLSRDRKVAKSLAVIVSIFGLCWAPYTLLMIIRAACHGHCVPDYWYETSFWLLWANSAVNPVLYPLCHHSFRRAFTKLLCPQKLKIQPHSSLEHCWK
Chain of D(2) dopamine receptor (Homo sapiens) (P14416 whole entry): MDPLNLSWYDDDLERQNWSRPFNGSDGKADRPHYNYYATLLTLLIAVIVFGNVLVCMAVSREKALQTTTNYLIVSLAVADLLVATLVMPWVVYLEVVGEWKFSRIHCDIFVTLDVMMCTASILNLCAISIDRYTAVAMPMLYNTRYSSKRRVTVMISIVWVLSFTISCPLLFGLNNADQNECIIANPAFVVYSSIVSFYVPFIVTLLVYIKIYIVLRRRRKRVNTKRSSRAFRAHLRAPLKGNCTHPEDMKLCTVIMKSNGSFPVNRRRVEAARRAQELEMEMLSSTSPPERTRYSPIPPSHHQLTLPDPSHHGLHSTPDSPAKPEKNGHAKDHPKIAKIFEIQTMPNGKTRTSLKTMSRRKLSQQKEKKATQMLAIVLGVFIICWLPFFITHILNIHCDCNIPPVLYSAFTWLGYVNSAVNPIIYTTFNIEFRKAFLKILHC
Chain of CYP2C19 (P33261 whole entry, canonical isoform): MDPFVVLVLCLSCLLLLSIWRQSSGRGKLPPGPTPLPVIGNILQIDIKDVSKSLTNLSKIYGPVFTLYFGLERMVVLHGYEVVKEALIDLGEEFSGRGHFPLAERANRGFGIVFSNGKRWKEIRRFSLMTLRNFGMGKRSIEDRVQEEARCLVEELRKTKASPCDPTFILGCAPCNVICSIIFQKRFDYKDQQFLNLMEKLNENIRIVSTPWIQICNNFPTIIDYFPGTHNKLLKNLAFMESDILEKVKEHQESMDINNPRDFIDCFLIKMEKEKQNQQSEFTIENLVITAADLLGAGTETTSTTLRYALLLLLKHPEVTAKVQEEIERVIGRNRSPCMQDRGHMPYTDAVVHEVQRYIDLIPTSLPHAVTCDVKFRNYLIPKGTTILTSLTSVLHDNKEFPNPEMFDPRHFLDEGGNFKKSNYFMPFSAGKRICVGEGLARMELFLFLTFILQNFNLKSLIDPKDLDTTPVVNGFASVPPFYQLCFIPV
Chain of CYP2D6 (P10635 whole entry): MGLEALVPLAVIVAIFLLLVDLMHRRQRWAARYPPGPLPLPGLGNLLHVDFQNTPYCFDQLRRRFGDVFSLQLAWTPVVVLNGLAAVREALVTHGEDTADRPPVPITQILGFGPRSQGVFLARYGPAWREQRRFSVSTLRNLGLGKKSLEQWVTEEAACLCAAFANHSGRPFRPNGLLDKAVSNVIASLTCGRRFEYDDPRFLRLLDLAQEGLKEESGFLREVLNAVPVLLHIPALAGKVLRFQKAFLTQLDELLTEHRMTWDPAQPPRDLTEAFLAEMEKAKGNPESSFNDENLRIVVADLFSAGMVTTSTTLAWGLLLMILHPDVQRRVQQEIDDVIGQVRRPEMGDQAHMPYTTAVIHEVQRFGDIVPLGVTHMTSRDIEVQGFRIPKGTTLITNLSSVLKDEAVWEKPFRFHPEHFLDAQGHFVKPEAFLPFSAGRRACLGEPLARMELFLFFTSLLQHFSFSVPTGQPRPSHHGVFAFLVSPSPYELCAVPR
Chain of CYP3A4 (P08684 whole entry): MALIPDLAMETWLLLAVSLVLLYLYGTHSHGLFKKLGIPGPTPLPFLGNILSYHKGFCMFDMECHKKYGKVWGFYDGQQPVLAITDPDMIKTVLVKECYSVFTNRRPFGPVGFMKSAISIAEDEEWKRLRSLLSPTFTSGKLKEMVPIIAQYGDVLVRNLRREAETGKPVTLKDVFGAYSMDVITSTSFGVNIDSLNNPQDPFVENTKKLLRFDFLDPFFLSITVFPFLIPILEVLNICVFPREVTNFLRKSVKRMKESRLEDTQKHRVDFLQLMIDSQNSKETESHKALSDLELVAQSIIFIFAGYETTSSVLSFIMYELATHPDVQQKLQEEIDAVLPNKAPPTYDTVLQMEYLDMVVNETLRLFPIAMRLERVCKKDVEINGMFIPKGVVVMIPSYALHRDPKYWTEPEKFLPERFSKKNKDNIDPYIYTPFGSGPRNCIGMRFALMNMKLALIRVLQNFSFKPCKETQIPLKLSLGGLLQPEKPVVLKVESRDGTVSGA

On to `NC1CCc2[nH]c3ccc(S(=O)(=O)c4ccccc4)cc3c2C1` (configuration not stated), for which the Ki in data set [1] is 58 nM.

Take `COc1ccc2c(c1)c1c(n2S(=O)(=O)c2ccccc2)CCC(N(C)C)C1` (racemic): the IC50 in data set [2] was 457 nM. The antagonist dissociation constant (Kb) in data set [2] turned out to be 4.7 nM. The inhibition in [3] is 2.52%; in data set [4], 5.21%; in [5] it was 5.26%; in data set [6], 28.3%; in [7] it was 43.1%; in data set [8] it was 8.15%. In addition, the inhibition in data set [9] came to 46.7%; in data set [10] it was 11%; in data set [11] it was 51.3%; in [12] it was 1.48%; in [13], 6.23%; in [14], 22.8%. The inhibition in data set [15] came to 32.7%; in [16] it was 0%; in data set [17], 13.9%; in data set [32] it was 3.35%. The inhibition at 3 µM was 50% against CYP2C19, 50% against CYP2D6 and 10% against CYP3A4. Besides, the highest concentration (Cmax) in data set [18] is 90 ng/mL; in [19], 928 ng/mL. The AUC in data set [20] came out at 544 ng·h/mL; in data set [21], 2120 ng·h/mL. Besides, the figures for the half-life in [22] and in data set [23] were 7.67 h and 3.86 h, respectively. The Vd amounted to 21.95 L/kg in the data set with Rattus norvegicus [24] and 24.3 L/kg in data set [25]. The bioavailability in [26] is 26%. Besides, in data set [27], the Kp was 7.6. Besides, in [28], the CL/F turned out to be 331 mL/min/kg. This molecule registered a clearance in data set [29] of 73.8 mL/min/kg. Moreover, the metabolised was 49% in [30] and 74% in data set [31]. The outcome in the data set with Rattus norvegicus [33] was Active.
